The source made the active and inactive calls. The calls are words filed in the database; no cut-off is given here.
Legend:
[1] = biological target: T1, Sphingomyelin phosphodiesterase (Homo sapiens) (UniProt P17405); assay: Inhibition of mmLDL-stimulated acid sphingomyelinase in human PBMC lysates at 2 to 50 uM preincubated for 30 mins followed by mmLDL stimulation measured after 4 hrs by YO-PRO-1/Hoechst 33342 staining based assay
T1 sequence (whole entry): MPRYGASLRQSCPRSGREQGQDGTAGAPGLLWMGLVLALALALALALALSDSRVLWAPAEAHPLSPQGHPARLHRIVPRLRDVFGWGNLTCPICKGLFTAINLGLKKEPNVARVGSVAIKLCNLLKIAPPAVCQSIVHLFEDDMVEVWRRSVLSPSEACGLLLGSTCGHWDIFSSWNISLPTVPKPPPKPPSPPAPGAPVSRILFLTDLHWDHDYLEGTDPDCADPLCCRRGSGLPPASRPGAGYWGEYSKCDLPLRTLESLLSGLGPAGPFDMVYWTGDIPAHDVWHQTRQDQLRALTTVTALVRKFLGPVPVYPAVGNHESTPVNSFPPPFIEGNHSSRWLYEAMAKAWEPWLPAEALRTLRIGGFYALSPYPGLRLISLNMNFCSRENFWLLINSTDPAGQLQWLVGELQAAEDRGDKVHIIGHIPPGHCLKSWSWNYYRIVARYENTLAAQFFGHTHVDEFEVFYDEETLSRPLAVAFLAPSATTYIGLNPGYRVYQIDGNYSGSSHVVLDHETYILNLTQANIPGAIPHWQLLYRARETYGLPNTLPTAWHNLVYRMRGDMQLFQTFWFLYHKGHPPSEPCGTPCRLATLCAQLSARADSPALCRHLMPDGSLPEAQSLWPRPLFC

[2] = biological target: T2, Acid ceramidase (Homo sapiens) (UniProt Q13510); assay: Inhibition of mmLDL-stimulated acid ceramidase in human PBMC assessed as ratio of C24:1-ceramide/lipid phosphate level at 10 uM preincubated for 30 mins followed by mmLDL stimulation measured after 4 hrs by HPLC method (reference value: 1.16); format: cell-based
T2 sequence (whole entry): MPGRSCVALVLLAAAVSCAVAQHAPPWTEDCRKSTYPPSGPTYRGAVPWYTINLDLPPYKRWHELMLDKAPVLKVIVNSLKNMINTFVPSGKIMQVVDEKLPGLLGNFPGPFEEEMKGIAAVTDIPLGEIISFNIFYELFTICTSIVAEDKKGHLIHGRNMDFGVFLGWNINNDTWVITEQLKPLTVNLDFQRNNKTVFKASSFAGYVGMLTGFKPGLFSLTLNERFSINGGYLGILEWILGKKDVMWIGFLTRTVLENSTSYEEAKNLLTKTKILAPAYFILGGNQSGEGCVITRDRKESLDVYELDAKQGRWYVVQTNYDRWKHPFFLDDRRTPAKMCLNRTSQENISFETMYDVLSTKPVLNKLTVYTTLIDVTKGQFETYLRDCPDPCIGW
In short: (§1)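 Human macrophages from primary culture were preincubated 30 min with 10 µM compound. They were then stimulated 4 h with mmLDL (54 µg/mL), TNFalpha (3 ng/mL) or exogenous C6-ceramide (10 µM), or left unstimulated. Individual ceramide species (C16 and C24:1) were quantified in the cell lipid extracts.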

[3] = biological target: T2, Acid ceramidase (Homo sapiens); assay: Inhibition of acid ceramidase in human PBMC assessed as ratio of C24:1-ceramide/lipid phosphate level at 10 uM incubated for 30 mins measured after 4 hrs by HPLC method; format: cell-based; in short: as §1
MONO-MAC-6 [4] = assay: Upregulation of CCL4 mRNA expression level in human MONO-MAC-6 cells at 5 uM incubated for 30 mins measured after 1 hr by oligonucleotide array hybridization assay relative to control; format: functional
MONO-MAC-6 [5] = assay: Upregulation of CCL20 mRNA expression level in LPS-stimulated human MONO-MAC-6 cells at 5 uM preincubated for 30 mins followed by LPS stimulation measured after 1 hr by oligonucleotide array hybridization assay (reference value: 1.07); format: functional
MONO-MAC-6 [6] = assay: Downregulation of CCL20 mRNA expression level in human MONO-MAC-6 cells at 5 uM incubated for 30 mins measured after 1 hr by oligonucleotide array hybridization assay relative to control; format: functional
In short: (§2)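 Total RNA was isolated, transcribed and labeled with DY-647 dye, then co-hybridized with DY-548-labeled cDNA from untreated cells on an inflammation oligonucleotide chip (780 gene probes). Differential expression >1.5 was taken as significant.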

MONO-MAC-6 [7] = assay: Upregulation of CCL20 mRNA expression level in LPS-stimulated human MONO-MAC-6 cells at 5 uM preincubated for 30 mins followed by LPS stimulation measured after 4 hrs by oligonucleotide array hybridization assay (reference value: 10.69); format: functional
MONO-MAC-6 [8] = assay: Downregulation of CXCL10 mRNA expression level in human MONO-MAC-6 cells at 5 uM incubated for 30 mins measured after 6 hrs by oligonucleotide array hybridization assay relative to control; format: functional; in short: as §2
MONO-MAC-6 [9] = assay: Upregulation of CXCL2 mRNA expression level in LPS-stimulated human MONO-MAC-6 cells at 5 uM preincubated for 30 mins followed by LPS stimulation measured after 1 hr by oligonucleotide array hybridization assay (reference value: 1.42); format: functional
MONO-MAC-6 [10] = assay: Downregulation of CXCL2 mRNA expression level in LPS-stimulated human MONO-MAC-6 cells at 5 uM preincubated for 30 mins followed by LPS stimulation measured after 6 hrs by oligonucleotide array hybridization assay (reference value: 9.41); format: functional; in short: as §2
MONO-MAC-6 [11] = assay: Upregulation of PTGS2 mRNA expression level in LPS-stimulated human MONO-MAC-6 cells at 5 uM preincubated for 30 mins followed by LPS stimulation measured after 2 hrs by oligonucleotide array hybridization assay (reference value: 1.97); format: functional
MONO-MAC-6 [12] = assay: Upregulation of PTGS2 mRNA expression level in LPS-stimulated human MONO-MAC-6 cells at 5 uM preincubated for 30 mins followed by LPS stimulation measured after 4 hrs by oligonucleotide array hybridization assay (reference value: 5.29); format: functional
MONO-MAC-6 [13] = assay: Upregulation of PTGS2 mRNA expression level in human MONO-MAC-6 cells at 5 uM incubated for 30 mins measured after 4 hrs by oligonucleotide array hybridization assay relative to control; format: functional
MONO-MAC-6 [14] = assay: Downregulation of ICAM1 mRNA expression level in human MONO-MAC-6 cells at 5 uM incubated for 30 mins measured after 4 hrs by oligonucleotide array hybridization assay relative to control; format: functional; in short: as §2
MONO-MAC-6 [15] = assay: Upregulation of ICAM1 mRNA expression level in LPS-stimulated human MONO-MAC-6 cells at 5 uM preincubated for 30 mins followed by LPS stimulation measured after 6 hrs by oligonucleotide array hybridization assay (reference value: 2.90); format: functional
MONO-MAC-6 [16] = assay: Upregulation of CXCL2 mRNA expression level in LPS-stimulated human MONO-MAC-6 cells at 5 uM preincubated for 30 mins followed by LPS stimulation measured after 1 hr by qRT-PCR method (reference value: 1.29); format: functional
MONO-MAC-6 [17] = assay: Downregulation of CXCL2 mRNA expression level in LPS-stimulated human MONO-MAC-6 cells at 5 uM preincubated for 30 mins followed by LPS stimulation measured after 6 hrs by qRT-PCR method (reference value: 5.22); format: functional
MONO-MAC-6 [18] = assay: Downregulation of IL-6 mRNA expression level in human MONO-MAC-6 cells at 5 uM incubated for 30 mins measured after 1 hr by qRT-PCR method relative to control; format: functional

COc1ccc(CCN(C)CCCn2c3ccccc3c3ccccc32)cc1 was tested, and the inhibition [1] was “Active”, the Ratio [2] was 2.45 and the Ratio [3] was 8.71. For the same molecule, the “fold change (FC)” value (MONO-MAC-6 [4]) was 1.22, the “fold change (FC)” value (MONO-MAC-6 [5]) was 1.03 and the “fold change (FC)” value (MONO-MAC-6 [6]) was 1.09. For the same molecule, the “fold change (FC)” value (MONO-MAC-6 [7]) was 4.54, the “fold change (FC)” value (MONO-MAC-6 [8]) was 6.7 and the “fold change (FC)” value (MONO-MAC-6 [9]) was 1.14. The “fold change (FC)” value (MONO-MAC-6 [10]) was 1.01, the “fold change (FC)” value (MONO-MAC-6 [11]) was 3.66 and the “fold change (FC)” value (MONO-MAC-6 [12]) was 4.07. For the same molecule, the “fold change (FC)” value (MONO-MAC-6 [13]) was 1.17, the “fold change (FC)” value (MONO-MAC-6 [14]) was 1.57 and the “fold change (FC)” value (MONO-MAC-6 [15]) was 1.15. The “fold change (FC)” value (MONO-MAC-6 [16]) was 1.08, the “fold change (FC)” value (MONO-MAC-6 [17]) was 1.01 and the “fold change (FC)” value (MONO-MAC-6 [18]) was 1.04.

From ChEMBL document CHEMBL4152184, “NB 06: From a simple lysosomotropic aSMase inhibitor to tools for elucidating the role of lysosomes in signaling apoptosis and LPS-induced inflammation” (Eur J Med Chem, 2018)
